From ChEMBL document CHEMBL1128202, “Identification of a series of 3-(benzyloxy)-1-azabicyclo[2.2.2]octane human NK1 antagonists” (J Med Chem, 1995)

Key:
[1] = target: Substance-P receptor (Homo sapiens, UniProt P25103); test: Inhibition of binding of [125I]SP to the CHO cell line expressing human Tachykinin receptor 1; format: cell-based
[2] = tested on: Cavia porcellus; test: Inhibition of SP-induced extravasation in the skin of guinea pig after oral administration of a dose of 10 (ug/kg); format: functional
How it was run: (§1)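 Guinea pigs given test compound (po or ip); dorsal skin shaved and Evans blue (0.5 mL, 2.5 g/100 mL saline) injected iv. 10 min later, SP (0.5 pmol in 0.1% HSA saline) injected intradermally; 1 h exposure, then CO2 euthanasia. 6-mm punch biopsies of injection sites; dye extracted overnight in formamide at 45 °C. Read-out: % inhibition of Evans blue leakage.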

[3] = tested on: Cavia porcellus; test: Inhibition of SP-induced extravasation in the skin of guinea pig after […] administration of a dose of 10 (ug/kg); format: functional; how it was run: as §1
[4] = tested on: Cavia porcellus; test: Inhibition of SP-induced extravasation in the skin of guinea pig after intraperitoneal administration of a dose of 30 (ug/kg); format: functional; how it was run: as §1
[5] = tested on: Cavia porcellus; test: Inhibition of SP-induced extravasation in the skin of guinea pig after intraperitoneal administration of a dose of 10 (ug/kg); format: functional; how it was run: as §1
[6] = tested on: Cavia porcellus; test: Inhibition of SP-induced extravasation in the skin of guinea pig after intraperitoneal administration of a dose of 1 (ug/kg); format: functional; how it was run: as §1
[7] = tested on: Cavia porcellus; test: Inhibition of SP-induced extravasation in the skin of guinea pig after intraperitoneal administration of a dose of 3 (ug/kg); format: functional; how it was run: as §1

Chain of Substance-P receptor (P25103 whole entry): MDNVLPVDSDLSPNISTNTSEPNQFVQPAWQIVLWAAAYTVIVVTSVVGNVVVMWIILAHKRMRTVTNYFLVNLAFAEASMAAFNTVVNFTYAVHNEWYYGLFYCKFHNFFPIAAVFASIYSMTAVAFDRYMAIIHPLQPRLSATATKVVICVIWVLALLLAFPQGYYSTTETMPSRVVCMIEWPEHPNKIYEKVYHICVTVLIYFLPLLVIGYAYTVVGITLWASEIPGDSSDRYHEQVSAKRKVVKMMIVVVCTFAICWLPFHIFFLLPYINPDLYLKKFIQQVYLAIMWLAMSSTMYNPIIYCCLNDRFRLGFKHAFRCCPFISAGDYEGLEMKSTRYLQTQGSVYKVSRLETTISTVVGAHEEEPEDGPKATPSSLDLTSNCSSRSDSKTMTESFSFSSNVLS

Structure (SMILES) | IC50 [1] [nM] | further results
FC(F)(F)c1cc(COC2C3CCN(CC3)C2C(c2ccccc2)C2CCCCC2)cc(C(F)(F)F)c1 (stereo not given) | 7.5 | –
Clc1cccc(COC2C3CCN(CC3)C2C(c2ccccc2)c2ccccc2)c1 (stereo not given) | 62 | –
Cc1ccc(C)c(COC2C3CCN(CC3)C2C(c2ccccc2)c2ccccc2)c1 (stereo not given) | 36 | –
FC(F)(F)c1ccc(COC2C3CCN(CC3)C2C(c2ccccc2)c2ccccc2)cc1 (stereo not given) | 370 | –
Clc1ccc(COC2C3CCN(CC3)C2C(c2ccccc2)c2ccccc2)cc1 (stereo not given) | 417 | –
c1ccc(COC2C3CCN(CC3)C2C(c2ccccc2)c2ccccc2)cc1 (stereo not given) | 110 | –
Cc1ccc(COC2C3CCN(CC3)C2C(c2ccccc2)c2ccccc2)cc1 (stereo not given) | 246 | –
FC(F)(F)c1cc(COC2C3CCN(CC3)C2Cc2ccccc2)cc(C(F)(F)F)c1 (stereo not given) | 103 | –
Brc1ccccc1COC1C2CCN(CC2)C1C(c1ccccc1)c1ccccc1 (stereo not given) | 37 | –
Fc1cc(F)cc(COC2C3CCN(CC3)C2C(c2ccccc2)c2ccccc2)c1 (stereo not given) | 33 | –
FC(F)(F)c1cccc(COC2C3CCN(CC3)C2C(c2ccccc2)c2ccccc2)c1 (stereo not given) | 300 | –
N#Cc1ccc(COC2C3CCN(CC3)C2C(c2ccccc2)c2ccccc2)cc1 (stereo not given) | 950 | –
Fc1ccccc1COC1C2CCN(CC2)C1C(c1ccccc1)c1ccccc1 (stereo not given) | 93 | –
Fc1cccc(COC2C3CCN(CC3)C2C(c2ccccc2)c2ccccc2)c1 (stereo not given) | 37 | –
Clc1ccccc1COC1C2CCN(CC2)C1C(c1ccccc1)c1ccccc1 (stereo not given) | 80 | –
Cc1ccc(COC2C3CCN(CC3)C2C(c2ccccc2)c2ccccc2)cc1C (stereo not given) | 172 | –
Fc1ccc(COC2C3CCN(CC3)C2C(c2ccccc2)c2ccccc2)cc1 (stereo not given) | 252 | –
Fc1ccc(F)c(COC2C3CCN(CC3)C2C(c2ccccc2)c2ccccc2)c1 (stereo not given) | 106 | –
Cc1cc(C)cc(COC2C3CCN(CC3)C2Cc2ccccc2)c1 (stereo not given) | 107 | –
FC(F)(F)c1ccccc1COC1C2CCN(CC2)C1C(c1ccccc1)c1ccccc1 (stereo not given) | 67 | –
c1ccc(Oc2cccc(COC3C4CCN(CC4)C3C(c3ccccc3)c3ccccc3)c2)cc1 (stereo not given) | 62 | –
COc1cccc(COC2C3CCN(CC3)C2C(c2ccccc2)c2ccccc2)c1 (stereo not given) | 56 | –
Cc1cc(I)cc(COC2C3CCN(CC3)C2C(c2ccccc2)c2ccccc2)c1 (stereo not given) | 0.32 | –
FC(F)(F)c1cc(CO[C@@H]2C3CCN(CC3)[C@H]2C(c2ccccc2)c2ccccc2)cc(C(F)(F)F)c1 | 125 | –
FC(F)(F)c1cc(CO[C@@H]2C3CCN(CC3)[C@@H]2C(c2ccccc2)c2ccccc2)cc(C(F)(F)F)c1 | 300 | Inhibition [2]: -17%

Structure (SMILES) | IC50 [1] [nM] | further results
Cc1cc(COC2C3CCN(CC3)C2C(c2ccccc2)c2ccccc2)cc([Si](C)(C)C)c1 (stereo not given) | 0.9 | –
N#Cc1ccccc1COC1C2CCN(CC2)C1C(c1ccccc1)c1ccccc1 (stereo not given) | 86 | –
Cc1ccccc1COC1C2CCN(CC2)C1C(c1ccccc1)c1ccccc1 (stereo not given) | 150 | –
Cc1cccc(COC2C3CCN(CC3)C2C(c2ccccc2)c2ccccc2)c1 (stereo not given) | 20 | –
N#Cc1cccc(COC2C3CCN(CC3)C2C(c2ccccc2)c2ccccc2)c1 (stereo not given) | 127 | –
c1ccc(CN[C@H]2C3CCN(CC3)[C@H]2C(c2ccccc2)c2ccccc2)cc1 | 0.085 | –
O=[N+]([O-])c1cccc(COC2C3CCN(CC3)C2C(c2ccccc2)c2ccccc2)c1 (stereo not given) | 197 | –
FC(F)(F)c1cc(CO[C@H]2C3CCN(CC3)[C@@H]2C(c2ccccc2)c2ccccc2)cc(C(F)(F)F)c1 | 0.2 | Inhibition [2]: 70%
Clc1cc(Cl)cc(COC2C3CCN(CC3)C2C(c2ccccc2)c2ccccc2)c1 (stereo in doubt; 67) | 3.5 | –
Clc1cc(Cl)cc(COC2C3CCN(CC3)C2C(c2ccccc2)c2ccccc2)c1 (stereo in doubt; 68) | 9 | –
FC(F)(F)c1cc(COC2C3CCN(CC3)C2C(c2ccccc2)c2ccccc2)cc(C(F)(F)F)c1 (stereo in doubt; 69) | 1.6 | –
FC(F)(F)c1cc(COC2C3CCN(CC3)C2C(c2ccccc2)c2ccccc2)cc(C(F)(F)F)c1 (stereo in doubt; 70) | 2.7 | –
Cc1cc(C)cc(COC2C3CCN(CC3)C2C(c2ccccc2)c2ccccc2)c1 (stereo in doubt; 72) | 0.9 | Inhibition [2]: 45%
Cc1cc(C)cc(COC2C3CCN(CC3)C2C(c2ccccc2)c2ccccc2)c1 (stereo in doubt; 73) | 0.26 | Inhibition [2]: 40%; Inhibition [3]: 89%
COc1cc(COC2C3CCN(CC3)C2C(c2ccccc2)c2ccccc2)cc(OC)c1 (stereo in doubt; 75) | 9.3 | –
COc1cc(COC2C3CCN(CC3)C2C(c2ccccc2)c2ccccc2)cc(OC)c1 (stereo in doubt; 76) | 8.3 | –
COc1cc(C)cc(COC2C3CCN(CC3)C2C(c2ccccc2)c2ccccc2)c1 (stereo in doubt; 77) | 1.9 | –
COc1cc(C)cc(COC2C3CCN(CC3)C2C(c2ccccc2)c2ccccc2)c1 (stereo in doubt; 78) | 1.5 | –
Cc1cc(C)cc(COC2C3CCN(CC3)C2C(Cc2ccccc2)c2ccccc2)c1 (stereo in doubt; 85) | 3.2 | –
Cc1cc(C)cc(COC2C3CCN(CC3)C2C(Cc2ccccc2)c2ccccc2)c1 (stereo in doubt; 86) | 23 | –
FC(F)(F)c1cc(COC2C3CCN(CC3)C2C(Cc2ccccc2)c2ccccc2)cc(C(F)(F)F)c1 (stereo in doubt; 87) | 3.9 | –
FC(F)(F)c1cc(COC2C3CCN(CC3)C2C(Cc2ccccc2)c2ccccc2)cc(C(F)(F)F)c1 (stereo in doubt; 88) | 425 | –
FC(F)(F)c1cc(COC2C3CCN(CC3)C2C(Cc2ccccc2)c2ccccc2)cc(C(F)(F)F)c1 (stereo in doubt; 89) | 10 | –
Cc1cc(C)cc(COC2C3CCN(CC3)C2C(Cc2ccccc2)c2ccccc2)c1 (stereo in doubt; 90) | 353 | –
FC(F)(F)c1cc(CO[C@H]2C3CCN(CC3)[C@H]2C(c2ccccc2)c2ccccc2)cc(C(F)(F)F)c1 [L-709210] | 0.2 | Inhibition [4]: 100%; Inhibition [2]: 76%; Inhibition [5]: 92%; Inhibition [6]: 6%; Inhibition [7]: 59%
